Bioassay records deposited in PubChem BioAssay by several laboratories.
RAM inhibit – yeast RAM network inhibition. S. cerevisiae dse1pr::URA3 reporter, 5-FOA growth OD615, 2 d; analog-sensitive cbk1-as2 kinase mutant strain. inhibition, % at 50 µM. 190,000 compounds, 1.8% hits. AID 868;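 active = inhibition above a set limit, 3 SD over mean compound inhibition, cut at about 8.4% in these data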;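 also: 0% = DMSO-only wells with no growth and 100% = 10 µM 1-NA-PP1 full growth; inhibition rescues growth on 5-FOA so higher OD means more RAM inhibition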
Yeast growth inh – yeast BB579 growth reduction in restrictive medium; inhibition, % at 10 µM; S. cerevisiae BB579 growth, OD615, 48 h; 140,000 compounds, 0.51% hits;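 active = inhibition above a set limit, 3 SD over the mean compound inhibition, cut at about 44% in these data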
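controls = amphotericin B 10 µg/mL, positive | assay system = DeaD yeast strain BB579 | schedule = 48 h compound exposure at 30 °C after 4 h preincubation | detection = OD615 turbidity measurement | medium = restrictive CSMM-D medium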
Measles CPE – protection of cells from measles virus | AID 841 | 140,000 compounds, 1.5% hits | protection (pct of control), % at 4 µM | Measles virus-infected cells, CPE protection, absorbance; in the data active = protection mostly above about 24%, no sharp cut-off; inactive = mostly below about 26%
Yeast life ext – yeast lifespan extension. inhibition of the nicotinamide effect, % at 10 µM. S. cerevisiae growth with nicotinamide, OD615; deaD strain in restrictive glucose medium. AID 775. 130,000 compounds, 0.68% hits;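 active = inhibition above a set limit, placed 3 SD over the median of all compounds, cut at about 26% in these data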;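 also: 0% = nicotinamide-treated wells and 100% = cells grown without nicotinamide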
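Buffer or medium: CSMM-D glucose medium, restrictive; test system: modified budding yeast, DeaD strain; compound: single dose 10 µM compound, 0.25% DMSO; schedule: culture preincubation 4 h, compound exposure 48 h, both 30 °C; detection: optical density (absorbance) at 615 nm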
RAM 5-FOA – RAM network inhibition, efflux-deficient strain; AID 1305; 1,200 tested, under 10 active; S. cerevisiae efflux-deficient reporter strain, 5-FOA growth OD615, 2 days; max inhibition, %; shares compounds with RAM inhibit; call rule not given here;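 also: plate controls were vehicle for no effect and reference inhibitor for full effect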
The depositor's hits bear a star; x = no result given. A selection: hits, their analogues and other compounds. The true share with any hit is near 3.8%.

SMILES	RAM inhibit	Yeast growth inh	Measles CPE	Yeast life ext	RAM 5-FOA
CCOC(=O)N1CCC(N(CCN(C)C)C(=S)Nc2cccc(SC)c2)CC1	33*	x	x	x	1
Cn1cnnc1SC1c2cccc3cccc(c23)C1NS(=O)(=O)c1ccc(Cl)cc1 (stereo not drawn)	12*	-32	21	5	2
O=c1oc(-c2ccco2)nc2c1cnn2-c1ccccc1	3	-28	4	36	x
Cc1ccc(OCC(=O)Nc2cc(S(=O)(=O)N3CCCCC3)ccc2C)c([N+](=O)[O-])n1	3	-16	6	-4	x
Cc1cc(C(=O)OCC(=O)Nc2cc(S(=O)(=O)N(C)C)ccc2C)c(C)o1	0	x	x	x	x
N#Cc1nc(Cc2cccc3ccccc23)oc1NCc1ccc(F)cc1	15*	-23	8	-19	3
Cn1c(=O)c2c(ncn2CC(=O)OCC(=O)NC(c2ccccc2)c2ccccc2)n(C)c1=O	14*	-38	7	-4	1
CCCCc1ccc(-c2csc(/C(C#N)=C\c3ccco3)n2)cc1	15*	-26	31	4	9
CCOC(=O)C1CC2CC(C1)CN(C(=O)C1CCCCC1)C2 (stereo not drawn)	1	x	x	x	x
Cc1ccc(/C=C/c2ccc(=O)n(Cc3ccccc3Cl)n2)cc1	13*	-29	13	-8	3
O=C(COc1ccc(/C=N/NC(=O)C(=O)N2CCCCC2)cc1)Nc1ccccc1Cl	1	x	x	x	x
CCC(C)(C)NC(=O)C(c1ccccn1)N(C(=O)c1csnn1)c1ccc(C)cc1 (stereo not drawn)	0	x	x	x	x
CC1CC1C(=O)OCC(=O)Nc1cccc([N+](=O)[O-])c1 (stereo not drawn)	1	x	x	x	x
Cn1c(NC(=O)/C=C\c2ccccc2)cc(=O)n(C)c1=O	4	x	x	x	x
CCN(CC)S(=O)(=O)c1cc(NC(=O)CSc2nc3c(cc2C#N)C(=O)CC(C)(C)C3)ccc1C	4	-40	9	3	x
COc1ccc2[nH]c3c(=O)n(Cc4ccc(C(=O)N5CCCC5)cc4)c(=S)[nH]c3c2c1	4	x	x	x	x
COc1ccc(/C=N/Nc2cn[nH]c(=O)c2Cl)cc1	2	x	x	x	x
Cc1ccc(CNC(=O)CSc2nc3ccsc3c(=O)n2Cc2ccc(C(=O)O)cc2)cc1	4	x	x	x	x
CN1/C(=C\C=C2/C(=O)Oc3ccccc3C2=O)C(C)(C)c2ccccc21	21*	-28	10	3	10
COc1ccc(S(=O)(=O)N(CC(=O)N2CCOCC2)Cc2ccccc2)cc1	0	3	18	x	x
O=c1c2ccccc2nc(SCc2cccc(F)c2)n1Cc1ccco1	14*	-48	22	9	6
Cc1ccccc1-c1nnn(CC(=O)Nc2ccc3c(c2)OCCO3)n1	12*	x	x	x	4
O=C(COc1ccccc1)OC(C(=O)c1ccccc1)c1ccccc1 (stereo not drawn)	12*	-45	37	-4	25
Cc1ccc(/C=C2/CCc3c([nH]c4ccccc34)C2=O)cc1	3	-28	4	-21	x
CCOC(=O)C1(CCCc2ccccc2)CCN(CC(O)CO)CC1 (stereo not drawn)	-1	x	x	x	x
SMILES	RAM inhibit	Yeast growth inh	Measles CPE	Yeast life ext	RAM 5-FOA
Cc1ccc(S(=O)(=O)N2CCC(=O)N(C(COCc3cccc(C(F)(F)F)c3)C(C)C)CC2)cc1 (stereo not drawn)	13*	-23	21	2	2
CC(NC(=O)Cn1nc(C(=O)O)c2ccccc2c1=O)c1ccccc1 (stereo not drawn)	1	-15	9	-3	x
CCC(Cc1ccccc1)NC(=O)C1=C(C)C(=O)OC12CCC(C)CC2 (stereo not drawn)	2	x	x	x	x
COc1ccccc1NC(=O)c1ccc(NC(=O)COC(=O)CCC2CCCC2)cc1	14*	-32	x	-3	3
COc1cc(/C=C/C(=O)OCC(=O)c2c(N)n(C)c(=O)n(C)c2=O)ccc1OCC#N	4	x	x	x	x
Cc1ccc(-c2ccc(/C=N/O)o2)cc1[N+](=O)[O-]	-1	x	x	x	x
O=C(NC(=S)N(Cc1ccccc1)Cc1ccccc1)c1ccccc1F	12*	-32	19	52	1
O=C(NCc1ccccc1)/C(=C/c1ccc(OC(F)F)cc1)c1ccccc1	12*	-10	3	-1	2
COc1cccc(NC(=S)NCCC(c2ccccc2)c2ccccc2)c1	12*	24	36	-14	4
O=[N+]([O-])c1ccc(C2Nc3cccc4cccc(c34)N2)cc1	12*	-33	17	0	3
O=C1Nc2ccccc2N(O)N1c1cc(-c2ccccc2Cl)no1	4	-23	1	-1	x
Cc1ccc(S(=O)(=O)CCNC(=O)Cc2ccc(Cl)cc2)cc1	-1	x	x	x	x
CC1CCCC(NC(=O)COC(=O)CSc2ccc3ccccc3c2)C1C (stereo not drawn)	12*	-29	10	10	3
Cc1c(Cl)cccc1NS(=O)(=O)c1ccc2c(c1)C1C=CCC1C(c1ccc(C(=O)O)cc1)N2 (stereo not drawn)	8	x	x	x	x
CNCC(C)COc1ccccc1OCc1ccccc1 (stereo not drawn)	20*	-17	10	1	2
O=C(CSc1nc(SCC(=O)NCc2ccccc2)n(-c2ccccc2)n1)NCc1ccccc1	36*	-21	9	-16	2
COc1ccc(CC(=O)Nc2cccc(S(=O)(=O)N3CCCCCC3)c2)cc1OC	12*	-31	17	2	3
O=C(CSc1ccc(Cl)cc1)N1CCN(c2ccc(Cl)cc2[N+](=O)[O-])CC1	13*	-49	4	24	4
Cc1ccc2n(n1)c(=O)c(Cc1ccccc1)c([O-])[n+]2-c1ccccc1	0	0	22	4	x
OC(COCC(F)(F)C(F)(F)C(F)(F)C(F)F)Cn1c2ccc(Cl)cc2c2cc(Cl)ccc21 (stereo not drawn)	18*	-33	36	-1	2
O=C(/C=C/c1cccc([N+](=O)[O-])c1)N1CCN(c2ccccc2F)CC1	3	-28	6	-4	x
C/C(CC1CC2=C(CC1(C)C)C(C)(C)CCC2)=N\NC(N)=S (stereo not drawn)	13*	13	5	-2	1
C=CCOC(=O)C1=C(C)NC(SCC)=C(C#N)C1c1ccc(Cl)cc1 (stereo not drawn)	13*	-44	11	5	2
COC(=O)C1=CN(Cc2cccs2)C=C(C(=O)OC)C1c1cccc(Cl)c1	13*	x	x	x	2
CC(C)OC(=O)Nc1ccc2c(c1)N(C(=O)CCN1CCOCC1)c1ccccc1CC2	0	x	x	x	x
CCOC(=O)CNC(=S)N(Cc1cccs1)C1CCCCC1	0	-19	20	2	x
